Legend:
[1] = system: SKOV3 cells; experiment: MTT cell viability assay, SKOV3; assay type: cell-based, human
In short: (§1)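 Culture: SKOV3 in RPMI-1640 with 10% FBS and penicillin-streptomycin at 37 °C, 5% CO2; OVCAR3 and IOSE80 in DMEM. Cells seeded at 1 × 10^4 per well, grown 24 h, then exposed to a range of test compound concentrations for 48 h. MTT (2 mg mL−1 stock) added, […]; formazan dissolved in DMSO; A490 read. IC50 calculated; SI = IC50 IOSE80/IC50 cancer line; three separate experiments.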

[2] = system: OVCAR3 cells; experiment: MTT cell viability assay, OVCAR3; assay type: cell-based, human
In short: as §1

[3] = system: IOSE80 cells; experiment: MTT cell viability assay, normal ovarian epithelial cells IOSE80; assay type: cell-based; conditions: Homo sapiens, IOSE80, 48 h, read-out: IC50 (cell viability) IOSE80
In short: as §1

IC50 ([1]; Homo sapiens, SK-OV-3, 48 h, read-out: IC50 (cell viability) SKOV3): 430 ± 30 nM
IC50 ([2]; Homo sapiens, OVCAR-3, 48 h, read-out: IC50 (cell viability) OVCAR3): 380 ± 40 nM
SMILES: CC(=O)O[C@H]1C(=O)[C@@]2(C)[C@H]([C@H](OC(=O)c3ccccc3)[C@]3(O)C[C@H](OC(=O)[C@H](O)[C@@H](NC(=O)c4ccccc4)c4ccccc4)C(C)=C1C3(C)C)[C@]1(OC(C)=O)CO[C@@H]1C[C@@H]2O [Paclitaxel]
SI (selectivity index) SKOV3 ([1]; IC50 IOSE80 cell line/IC50 SKOV3): 4.0
SI (selectivity index) OVCAR3 ([2]; IC50 IOSE80 cell line/IC50 OVCAR3): 4.5
IC50 [3]: 1700 ± 100 nM

From paper PMC9070660 (RSC Advances, 2019)
